Laboratory results taken from ChEMBL document CHEMBL3808367, “Novel HIV-1 Non-nucleoside Reverse Transcriptase Inhibitor Agents: Optimization of Diarylanilines with High Potency against Wild-Type and Rilpivirine-Resistant E138K Mutant Virus” (J Med Chem, 2016).
Converted amounts (≈) assume the structure as drawn.

Assays:
[1] = system: Human immunodeficiency virus 1; experiment: Antiviral activity against rilpivirine resistant HIV1 harboring reverse transcriptase E138K mutant assessed as inhibition of viral infection in human TZM-bl cells measured after 1 day by luciferase reporter gene assay; type: functional, organism-based; conditions: Human immunodeficiency virus 1, TZM-bl, 24 h
Liver microsome = experiment: Half life in human liver microsomes at 1 uM by LC-MS analysis; type: ADME
Outline: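 Compound at 1 µM final with 0.1 mg/mL human liver microsomes, 5 mM MgCl2, 1.0 mM NADPH in 0.1 M potassium phosphate pH 7.4 at 37 °C. Quenched with ice-cold acetonitrile at 0, 5, 15, 30 and 45 min, in duplicate. Parent measured by LC-MS/MS (MRM, ESI).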

[2] = Aqueous solubility in 0.01 M Hcl at pH 2 at 10 mg/ml after 4 hrs by UV-HPLC method; type: physicochemical; conditions: buffer, pH 2, 4 h
[3] = system: Human immunodeficiency virus 1; experiment: Antiviral activity against HIV1 3B infected in human MT2 cells measured on day 4 post infection by p24 ELISA method; type: functional, organism-based; conditions: Human immunodeficiency virus 1, 3B, MT2, 96 h
[4] = Cytotoxicity against human TZM-bl cells assessed as reduction in cell viability after 1 day by CytoTox-Glo assay; type: cell-based; conditions: for CC50: tzm, 24 h; for CC50 at 24 h: TZM-bl cells
Outline: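 TZM-bl cells exposed to graded compound concentrations for 1 day, run in parallel with the antiviral assay. Viability read by CytoTox-Glo following the manufacturer's protocol.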

[5] = Metabolic stability in human liver microsomes assessed as parent compound remaining at 1 uM incubated for 30 mins in presence of NADPH by LC-MS analysis; type: ADME; conditions: read-out: Stability
Outline: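 Compound at 1 µM final with 0.1 mg/mL human liver microsomes, 5 mM MgCl2, 1.0 mM NADPH in 0.1 M potassium phosphate pH 7.4 at 37 °C. Parent measured by LC-MS/MS (MRM, ESI).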

[6] = system: Human immunodeficiency virus 1; experiment: Resistance index, ratio of EC50 for rilpivirine resistant HIV1 harboring reverse transcriptase E138K mutant infected in human TZM-bl cells to EC50 for HIV1 NL4-3 infected in human TZM-bl cells; type: functional
[7] = system: Human immunodeficiency virus 1; experiment: Antiviral activity against HIV1 NL4-3 assessed as inhibition of viral infection in human TZM-bl cells measured after 1 day by luciferase reporter gene assay; type: functional, organism-based; conditions: Human immunodeficiency virus 1, NL4-3, TZM-bl, 24 h
[8] = Selectivity index, ratio of CC50 for human TZM-bl cells to EC50 for HIV1 3B infected in human MT2 cells; type: toxicity, cell-based
[9] = n-octanol-water partition coefficient, logP of compound at pH 7.4 stirred for 24 hrs followed by overnight incubation by HPLC analysis; type: physicochemical
[10] = Aqueous solubility in pH 7.4 phosphate buffer at 10 mg/ml after 4 hrs by UV-HPLC method; type: physicochemical; conditions: pH 7.4, 4 h
[11] = system: Human immunodeficiency virus 1; experiment: Antiviral activity against […] resistant HIV1 A17 harboring reverse transcriptase K103N/Y181C double mutant infected in human MT2 cells measured on day 4 post infection by p24 ELISA method; type: functional, organism-based; conditions: Human immunodeficiency virus 1, A17, MT2, 96 h
Outline: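 MT-2 cells (10^4 per well) were infected with 100 TCID50 of IIIB or A17 in RPMI 1640 with 10% FBS, with or without graded compound concentrations, overnight. Medium was then replaced with compound-free medium. On day 4, supernatant was mixed with an equal volume of 5% Triton X-100 and p24 was quantified by ELISA. EC50 was calculated from percent inhibition of p24 production.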

[12] = system: Human immunodeficiency virus 1; experiment: Resistance index, ratio of EC50 for […] resistant HIV1 A17 harboring reverse transcriptase K103N/Y181C double mutant infected in human MT2 cells to EC50 for HIV1 3B infected in human MT2 cells; type: functional
Outline: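 Fold change is EC50 against A17 (K103N/Y181C) divided by EC50 against IIIB. Both are from the MT-2 assay: 100 TCID50 virus, overnight exposure to compound, then compound-free medium, and day-4 p24 ELISA.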

[13] = system: Human immunodeficiency virus 1; experiment: Resistance index, ratio of EC50 for rilpivirine resistant HIV1 harboring reverse transcriptase K101E mutant infected in human TZM-bl cells to EC50 for HIV1 NL4-3 infected in human TZM-bl cells; type: functional
[14] = system: Human immunodeficiency virus 1; experiment: Resistance index, ratio of EC50 for HIV1 NL4-3 harboring reverse transcriptase E138K mutant infected in human TZM-bl cells to EC50 for HIV1 NL4-3 infected in human TZM-bl cells; type: functional
[15] = system: Human immunodeficiency virus 1; experiment: Resistance index, ratio of EC50 for multidrug resistant HIV1 harboring reverse transcriptase L74V/M41L/V106A/T215Y multimutant infected in human TZM-bl cells to EC50 for HIV1 NL4-3 infected in human TZM-bl cells; type: functional
[16] = system: Human immunodeficiency virus 1; experiment: Resistance index, ratio of EC50 for HIV1 NL4-3 harboring reverse transcriptase K101E mutant infected in human TZM-bl cells to EC50 for HIV1 NL4-3 infected in human TZM-bl cells; type: functional
[17] = system: Human immunodeficiency virus 1; experiment: Antiviral activity against multidrug resistant HIV1 harboring reverse transcriptase L74V/M41L/V106A/T215Y multimutant assessed as inhibition of viral infection in human TZM-bl cells measured after 1 day by luciferase reporter gene assay; type: functional, organism-based; conditions: Human immunodeficiency virus 1, TZM-bl, 24 h
[18] = system: Human immunodeficiency virus 1; experiment: Antiviral activity against HIV1 NL4-3 harboring reverse transcriptase E138K mutant assessed as inhibition of viral infection in human TZM-bl cells measured after 1 day by luciferase reporter gene assay; type: functional, organism-based; conditions: Human immunodeficiency virus 1, NL4-3, TZM-bl, 24 h
Outline: (§1)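 Single-round infection of TZM-bl cells with 800 TCID50 of NL4-3 or its RT-mutant variants, with compound at various concentrations. After 1 day, medium was replaced by Bright Glo reagent and luminescence was read.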

[19] = system: Human immunodeficiency virus 1; experiment: Antiviral activity against HIV1 NL4-3 harboring reverse transcriptase K101E mutant assessed as inhibition of viral infection in human TZM-bl cells measured after 1 day by luciferase reporter gene assay; type: functional, organism-based; conditions: Human immunodeficiency virus 1, NL4-3, TZM-bl, 24 h; outline: as §1

Structure (SMILES) | EC50 [1] [µM] | t1/2 (Liver microsome) [h] | solubility [2] [µg/mL] | EC50 [3] [µM] | CC50 [4] [µM] | remaining at 0.5 h, 1 µM [5] [%] | Ratio EC50 [6] | EC50 [7] [µM] | Ratio CC50/EC50 [8] | logD at 24 h [9] | solubility [10] [µg/mL] | Ratio EC50 [12] | further results
Cc1cc(CCC#N)cc(C)c1Oc1cc(Nc2ccc(C#N)cc2)c(N)cc1CNC1CC1 | 0.0257 | 1.65 | 276 (≈ 611 µM) | 0.00625 | 25.5 | 78.4 | 48 | 0.00053 | 4080 | 3.69 | 13.6 (≈ 30.1 µM) | – | –
Cc1cc(CCC#N)cc(C)c1Oc1cc(Nc2ccc(C#N)cc2)c(N)cc1C(=O)NC(C)C | – | – | – | 0.0477 | 184 | – | – | 0.0726 | 3857 | – | – | – | –
CNC(=O)c1cc(N)c(Nc2ccc(C#N)cc2)cc1Oc1c(Br)cc(CCC#N)cc1OC | 0.0125 | 2.32 | 25.8 (≈ 49.6 µM) | 0.0021 | 52.4 | 75.7 | 2.2 | 0.00558 | 24952 | 3.16 | 3.38 (≈ 6.5 µM) | 14 | EC50 [11]: 0.0293 µM
CNC(=O)OCc1cc(N)c(Nc2ccc(C#N)cc2)cc1Oc1c(C)cc(CCC#N)cc1C | 0.0938 | – | – | 0.00832 | 46.8 | – | 5.8 | 0.016 | 5625 | – | – | – | –
Cc1cc(CCC#N)cc(C)c1Oc1cc(Nc2ccc(C#N)cc2)c(N)cc1C(=O)NC1CC1 | 0.0221 | – | 141 (≈ 303 µM) | 0.00958 | 121 | 63.2 | 11 | 0.002 | 12630 | 2.61 | 1.94 (≈ 4.17 µM) | – | –
Cc1cc(CCC#N)cc(C)c1Oc1cc(Nc2ccc(C#N)cc2)c(N)cc1Br | 0.0652 | 0.833 | 0.25 (≈ 0.542 µM) | 0.00049 | 84.8 | 58.3 | – | 0.00326 | – | > 5 | 0.12 (≈ 0.26 µM) | – | EC50 [11]: 0.0139 µM
Cc1cc(CCC#N)cc(C)c1Oc1ccc(N)c(Nc2ccc(C#N)cc2)c1 | 0.113 | – | – | 0.0116 | – | – | 7.1 | 0.016 | > 17241 | – | – | – | CC50 at 24 h [4]: > 200 µM
Cc1cc(CCC#N)cc(C)c1Oc1cc(Nc2ccc(C#N)cc2)c(N)cc1Cl | 0.0197 | – | – | 0.00165 | 10.4 | – | 1.7 | 0.0113 | 6303 | – | – | 2.7 | EC50 [11]: 0.00449 µM; Ratio EC50 [13]: 3.3
Cc1cc(CCC#N)cc(C)c1Oc1cc(Nc2ccc(C#N)cc2)c(N)cc1CN1CCN(C)CC1 | – | – | – | – | – | – | – | 0.115 | – | – | – | – | –
COC(=O)c1cc(N)c(Nc2ccc(C#N)cc2)cc1Oc1c(Br)cc(CCC#N)cc1OC | 0.00998 | 2.32 | 1.73 (≈ 3.32 µM) | < 0.000122 | 10.1 | 81.5 | 1.9 | 0.00519 | > 82787 | 2.85 | 0.2 (≈ 0.384 µM) | – | –
CC(=O)OCc1cc(N)c(Nc2ccc(C#N)cc2)cc1Oc1c(C)cc(CCC#N)cc1C | 0.0391 | 0.17 | – | – | 44.8 | 3 | 12 | 0.0033 | – | 2.84 | – | 3.4 | –
Cc1cc(CCC#N)cc(C)c1Oc1cc(Nc2ccc(C#N)cc2)c(N)cc1CN(C)C | 0.0234 | 3.85 | 260 (≈ 591 µM) | 0.00216 | 23.8 | 93.3 | 8.6 | 0.00273 | 11019 | 2.52 | 23.4 (≈ 53.2 µM) | 1.1 | EC50 [11]: 0.00246 µM
Cc1cc(CCC#N)cc(C)c1Oc1cc(Nc2ccc(C#N)cc2)c(N)cc1C(=O)N(C)C | 0.0117 | 1.65 | 65.1 (≈ 144 µM) | 0.00159 | 38.2 | 72.2 | 1.9 | 0.00616 | 24025 | 2.86 | 1.08 (≈ 2.38 µM) | 45 | EC50 [11]: 0.0722 µM
COc1cc(/C=C/C#N)cc(Br)c1Oc1ccc(N)c(Nc2ccc(C#N)cc2)n1 | – | – | – | – | – | – | – | 0.00325 | – | – | – | – | Ratio EC50 [14]: 1.1; Ratio EC50 [15]: 1.1; Ratio EC50 [16]: 1.1; EC50 [17]: 0.0035 µM; EC50 [18]: 0.0035 µM; EC50 [19]: 0.0035 µM
CCOCc1cc(N)c(Nc2ccc(C#N)cc2)cc1Oc1c(C)cc(CCC#N)cc1C | 0.0884 | – | – | 0.00376 | 194 | – | 6.2 | 0.0143 | 51596 | – | – | 12 | EC50 [11]: 0.0466 µM
Cc1cc(CCC#N)cc(C)c1Oc1cc(Nc2ccc(C#N)cc2)c(N)cc1COC(=O)C1CC1 | 0.0233 | 0.195 | 1.24 (≈ 2.58 µM) | 0.0232 | 42.2 | 4.18 | 14 | 0.00163 | 1818 | 2.51 | 1.64 (≈ 3.41 µM) | – | –
Cc1cc(/C=C/C#N)cc(C)c1Nc1ccnc(Nc2ccc(C#N)cc2)n1 [RILPIVIRINE] | – | 1.93 | – | – | – | 80.2 | – | – | – | > 5 | – | – | CC50 at 24 h [4]: > 30 µM
COCc1cc(N)c(Nc2ccc(C#N)cc2)cc1Oc1c(C)cc(CCC#N)cc1C | 0.0133 | 3.85 | – | – | – | 90.8 | 9.2 | 0.00145 | – | 3.25 | – | 0.9 | CC50 at 24 h [4]: > 200 µM
CNC(=O)c1cc(N)c(Nc2ccc(C#N)cc2)cc1Oc1c(OC)cc(CCC#N)cc1OC | – | – | – | 0.137 | 42.6 | – | – | 0.178 | 311 | – | – | – | –
COC(=O)c1cc(N)c(Nc2ccc(C#N)cc2)cc1Oc1c(OC)cc(CCC#N)cc1OC | – | – | – | 0.329 | 128 | – | – | 0.102 | 389 | – | – | – | –
CCNC(=O)c1cc(N)c(Nc2ccc(C#N)cc2)cc1Oc1c(C)cc(CCC#N)cc1C | 0.00859 | 2.88 | 69.4 (≈ 153 µM) | 0.0171 | 105 | 85.2 | 1.9 | 0.00463 | 6140 | 3.63 | 1.08 (≈ 2.38 µM) | – | Ratio EC50 [13]: 4
